Publication PMC9924264 (Journal of Medicinal Chemistry, 2023)

Assays:
[1] = target: T1, BMPR2 kinase domain (Homo sapiens, UniProt Q13873); test: BMPR2 Kinase-Glo kinase inhibition assay; format: biochemical; details: for fold loss of BMPR2 potency: compared to parent CDD-1115 (CDD-1280: relative to CDD-1281)
T1 sequence (Q13873 188-517): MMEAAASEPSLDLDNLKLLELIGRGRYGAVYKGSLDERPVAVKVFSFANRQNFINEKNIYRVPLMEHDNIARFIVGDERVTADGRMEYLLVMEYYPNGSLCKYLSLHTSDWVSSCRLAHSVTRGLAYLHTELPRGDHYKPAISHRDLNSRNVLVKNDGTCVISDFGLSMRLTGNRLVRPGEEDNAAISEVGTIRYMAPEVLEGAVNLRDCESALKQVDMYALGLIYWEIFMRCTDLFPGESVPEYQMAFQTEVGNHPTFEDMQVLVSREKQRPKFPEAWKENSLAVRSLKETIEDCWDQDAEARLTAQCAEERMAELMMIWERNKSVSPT
Summary of the method: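 Recombinant human BMPR2 kinase domain (aa188-517, C-terminal His-tag) expressed in E. coli and purified by affinity, anion-exchange and size-exclusion chromatography. Substrate-free ATPase end-point assay: 10 μM ATP, 0.02% Tween-20, kinase buffer, 30 min at 30 °C. Enzyme level optimized for linear initial velocity. Leftover ATP read by luciferase luminescence, with no-kinase controls. Kiapp from modified Morrison equation fit to normalized fractional activity, no inhibition mode assumed.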

[2] = test system: pSMAD1/5 in human umbilical vein endothelial cells (HUVECs); test: pSMAD1/5 Western blot, BMP9-stimulated HUVECs; format: cell-based; details: 25 μM, 30 min pretreatment, 0.5 ng/mL BMP9 15 min
Summary of the method: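 HUVECs, about 3 × 10^5 per well, starved overnight in Kaighn's F-12 with 0.5% FBS and 30 μg/mL endothelial cell growth supplement. Pretreated with inhibitors for 30 min, then given 0.5 ng/mL BMP9 for 15 min. Lysed with protease and phosphatase inhibitors. SDS-PAGE immunoblot for pSMAD1/5, SMAD1, SMAD5 and GAPDH, with densitometry. n = 3 biological replicates; one-way ANOVA with Tukey post hoc test.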

[3] = target: WNK2 (Homo sapiens, UniProt Q9Y3S1); test: ThermoFisher Kd Elect screening; format: binding
Chain of WNK2 (Q9Y3S1 whole entry): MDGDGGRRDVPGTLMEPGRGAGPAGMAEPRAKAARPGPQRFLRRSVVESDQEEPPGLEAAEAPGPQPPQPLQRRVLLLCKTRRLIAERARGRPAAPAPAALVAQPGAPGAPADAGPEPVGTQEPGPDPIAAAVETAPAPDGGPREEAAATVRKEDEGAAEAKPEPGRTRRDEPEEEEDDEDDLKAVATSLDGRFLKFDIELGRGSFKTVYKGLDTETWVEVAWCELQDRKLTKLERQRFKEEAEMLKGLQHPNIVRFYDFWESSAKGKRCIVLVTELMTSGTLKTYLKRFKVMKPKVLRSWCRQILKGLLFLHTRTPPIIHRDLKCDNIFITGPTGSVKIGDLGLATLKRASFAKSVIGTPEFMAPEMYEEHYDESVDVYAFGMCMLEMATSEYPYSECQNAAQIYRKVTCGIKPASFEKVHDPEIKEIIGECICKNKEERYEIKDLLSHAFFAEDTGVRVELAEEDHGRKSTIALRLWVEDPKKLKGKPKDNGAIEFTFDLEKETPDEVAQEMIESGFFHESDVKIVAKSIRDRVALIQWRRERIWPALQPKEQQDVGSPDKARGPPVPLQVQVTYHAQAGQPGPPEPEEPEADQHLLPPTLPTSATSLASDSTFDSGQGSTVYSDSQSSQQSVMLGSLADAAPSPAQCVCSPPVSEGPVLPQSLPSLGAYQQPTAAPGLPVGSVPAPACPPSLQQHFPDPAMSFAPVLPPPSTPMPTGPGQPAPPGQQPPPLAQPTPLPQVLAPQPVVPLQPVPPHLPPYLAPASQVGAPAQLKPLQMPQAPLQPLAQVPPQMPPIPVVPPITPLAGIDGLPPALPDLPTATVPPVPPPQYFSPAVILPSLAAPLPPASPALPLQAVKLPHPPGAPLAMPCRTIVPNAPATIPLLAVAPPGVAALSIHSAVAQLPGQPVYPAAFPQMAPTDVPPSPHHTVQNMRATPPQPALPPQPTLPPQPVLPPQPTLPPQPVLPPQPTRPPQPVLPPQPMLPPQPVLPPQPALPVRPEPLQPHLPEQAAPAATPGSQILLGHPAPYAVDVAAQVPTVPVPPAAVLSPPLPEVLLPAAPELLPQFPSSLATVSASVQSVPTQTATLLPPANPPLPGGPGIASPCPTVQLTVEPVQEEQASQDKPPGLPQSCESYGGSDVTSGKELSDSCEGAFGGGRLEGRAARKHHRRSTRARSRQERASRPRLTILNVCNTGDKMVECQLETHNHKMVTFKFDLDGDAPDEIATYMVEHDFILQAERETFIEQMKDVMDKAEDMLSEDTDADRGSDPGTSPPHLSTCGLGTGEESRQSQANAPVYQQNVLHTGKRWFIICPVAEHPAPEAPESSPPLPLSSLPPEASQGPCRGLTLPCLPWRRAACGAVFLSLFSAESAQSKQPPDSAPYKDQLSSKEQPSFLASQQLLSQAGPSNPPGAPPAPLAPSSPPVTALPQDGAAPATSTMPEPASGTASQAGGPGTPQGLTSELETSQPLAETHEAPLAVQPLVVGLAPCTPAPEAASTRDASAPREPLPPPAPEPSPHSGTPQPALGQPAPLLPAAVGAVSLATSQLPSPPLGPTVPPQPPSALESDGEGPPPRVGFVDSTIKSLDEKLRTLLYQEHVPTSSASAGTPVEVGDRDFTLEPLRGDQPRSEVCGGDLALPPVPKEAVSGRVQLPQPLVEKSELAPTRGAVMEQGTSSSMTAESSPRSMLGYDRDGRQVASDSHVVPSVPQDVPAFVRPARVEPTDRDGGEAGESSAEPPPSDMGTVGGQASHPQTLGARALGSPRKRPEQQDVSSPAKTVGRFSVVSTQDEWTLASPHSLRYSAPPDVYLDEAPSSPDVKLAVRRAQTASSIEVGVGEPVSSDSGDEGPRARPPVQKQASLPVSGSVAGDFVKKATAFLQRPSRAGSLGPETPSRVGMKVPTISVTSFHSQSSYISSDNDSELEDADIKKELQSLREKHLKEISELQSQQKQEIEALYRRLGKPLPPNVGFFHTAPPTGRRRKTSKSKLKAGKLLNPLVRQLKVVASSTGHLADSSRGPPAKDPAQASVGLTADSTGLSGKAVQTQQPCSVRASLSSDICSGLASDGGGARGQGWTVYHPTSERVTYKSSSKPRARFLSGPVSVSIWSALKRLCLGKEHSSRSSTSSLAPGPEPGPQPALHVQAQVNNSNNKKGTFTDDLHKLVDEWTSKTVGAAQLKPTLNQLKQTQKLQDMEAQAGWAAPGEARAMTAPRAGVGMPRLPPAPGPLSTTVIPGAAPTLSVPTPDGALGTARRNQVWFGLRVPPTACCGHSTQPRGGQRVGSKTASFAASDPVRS

[4] = target: WNK1 (Homo sapiens, UniProt Q9H4A3); test: ThermoFisher Kd Elect screening; format: binding
[5] = target: ACVR2B (Homo sapiens, UniProt Q13705); test: ThermoFisher SelectScreen LanthaScreen assay; format: binding; details: N/A = not active
Summary of the method: (§1)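 Outsourced kinase profiling in TR-FRET binding format, measuring displacement of a tight-binding tracer from the kinase by test compound. IC50 reported.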

[6] = target: T1, BMPR2 kinase domain; test: Thermal shift assay; format: binding; details: 50 μM compound; BMPR2 alone Tm 52.1 °C
Summary of the method: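 Purified BMPR2 kinase domain (1 μg) in 50 mM Tris–HCl pH 7.5, 150 mM NaCl with 50 μM test compound and 5× SYPRO Orange. Heated 20 to 95 °C, fluorescence read every 10 s. Tm taken from the unfolding curve; three technical replicates averaged.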

[7] = target: ACVRL1 (ALK1) (Homo sapiens, UniProt P37023); test: ThermoFisher SelectScreen LanthaScreen assay; format: binding; details: ALK1, text
Chain of ACVRL1 (ALK1) (P37023 22-503): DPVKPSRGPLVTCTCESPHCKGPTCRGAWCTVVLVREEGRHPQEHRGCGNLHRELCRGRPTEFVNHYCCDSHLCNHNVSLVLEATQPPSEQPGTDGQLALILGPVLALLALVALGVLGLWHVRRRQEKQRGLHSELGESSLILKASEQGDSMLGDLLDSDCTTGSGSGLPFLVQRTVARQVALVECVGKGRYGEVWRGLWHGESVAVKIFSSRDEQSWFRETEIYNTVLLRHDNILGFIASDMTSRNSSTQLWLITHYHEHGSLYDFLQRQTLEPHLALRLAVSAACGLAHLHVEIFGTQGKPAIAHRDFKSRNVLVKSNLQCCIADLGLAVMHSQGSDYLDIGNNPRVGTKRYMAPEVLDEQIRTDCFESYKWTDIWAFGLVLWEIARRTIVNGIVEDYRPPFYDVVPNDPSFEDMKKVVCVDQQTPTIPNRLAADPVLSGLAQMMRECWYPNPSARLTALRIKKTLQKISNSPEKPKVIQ

[8] = target: BMPR1B (ALK6) (Homo sapiens, UniProt O00238); test: ThermoFisher SelectScreen LanthaScreen assay; format: binding
Chain of BMPR1B (ALK6) (O00238 14-502): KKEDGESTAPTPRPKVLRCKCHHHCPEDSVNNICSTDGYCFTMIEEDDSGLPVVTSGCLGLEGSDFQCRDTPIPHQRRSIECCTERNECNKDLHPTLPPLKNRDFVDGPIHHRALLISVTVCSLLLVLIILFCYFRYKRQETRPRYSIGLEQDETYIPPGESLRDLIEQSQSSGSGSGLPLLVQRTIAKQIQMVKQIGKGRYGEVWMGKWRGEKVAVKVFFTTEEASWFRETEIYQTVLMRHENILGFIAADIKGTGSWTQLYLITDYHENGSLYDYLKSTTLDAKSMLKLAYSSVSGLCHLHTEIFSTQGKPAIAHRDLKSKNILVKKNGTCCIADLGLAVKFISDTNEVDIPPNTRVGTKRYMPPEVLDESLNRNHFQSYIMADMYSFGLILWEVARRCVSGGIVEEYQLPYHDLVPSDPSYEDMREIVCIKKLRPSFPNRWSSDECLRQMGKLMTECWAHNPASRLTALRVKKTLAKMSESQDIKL

[9] = target: BMPR1A (ALK3) (Homo sapiens, UniProt P36894); test: ThermoFisher SelectScreen LanthaScreen assay; format: binding
Chain of BMPR1A (ALK3) (P36894 24-532): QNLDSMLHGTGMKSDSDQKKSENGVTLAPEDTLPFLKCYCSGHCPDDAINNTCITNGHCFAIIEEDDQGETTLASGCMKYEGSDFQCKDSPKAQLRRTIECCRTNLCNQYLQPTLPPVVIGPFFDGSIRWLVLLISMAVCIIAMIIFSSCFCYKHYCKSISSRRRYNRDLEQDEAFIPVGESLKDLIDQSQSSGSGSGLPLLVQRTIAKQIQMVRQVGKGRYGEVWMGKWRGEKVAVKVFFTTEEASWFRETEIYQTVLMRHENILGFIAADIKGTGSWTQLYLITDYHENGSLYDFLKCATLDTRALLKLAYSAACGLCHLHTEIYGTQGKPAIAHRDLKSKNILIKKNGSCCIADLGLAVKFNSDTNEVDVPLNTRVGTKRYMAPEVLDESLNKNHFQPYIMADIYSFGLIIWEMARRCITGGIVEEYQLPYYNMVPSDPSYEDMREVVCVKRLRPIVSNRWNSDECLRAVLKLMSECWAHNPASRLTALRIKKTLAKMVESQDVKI

[10] = target: ACVR2A (Homo sapiens, UniProt P27037); test: ThermoFisher SelectScreen LanthaScreen assay; format: binding; details: N/A = not active
Chain of ACVR2A (P27037 20-513): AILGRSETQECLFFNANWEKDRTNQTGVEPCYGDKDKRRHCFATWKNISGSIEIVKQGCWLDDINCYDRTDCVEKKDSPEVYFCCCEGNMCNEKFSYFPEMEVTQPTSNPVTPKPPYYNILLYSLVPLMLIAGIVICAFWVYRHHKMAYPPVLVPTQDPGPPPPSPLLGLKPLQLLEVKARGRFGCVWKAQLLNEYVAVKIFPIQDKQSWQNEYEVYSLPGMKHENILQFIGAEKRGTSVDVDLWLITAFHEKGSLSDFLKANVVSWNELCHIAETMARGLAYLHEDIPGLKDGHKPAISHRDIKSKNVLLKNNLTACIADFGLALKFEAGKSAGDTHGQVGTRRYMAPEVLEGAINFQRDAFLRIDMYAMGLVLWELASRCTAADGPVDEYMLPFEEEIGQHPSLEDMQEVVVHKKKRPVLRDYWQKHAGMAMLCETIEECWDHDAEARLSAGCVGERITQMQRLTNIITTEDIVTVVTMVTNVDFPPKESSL
Summary of the method: as §1

[11] = target: T2, ACVR1B (ALK4) (Homo sapiens, UniProt P36896); test: ThermoFisher SelectScreen Z’-LYTE assay; format: biochemical; details: N/A = not active
T2 sequence (P36896 24-505): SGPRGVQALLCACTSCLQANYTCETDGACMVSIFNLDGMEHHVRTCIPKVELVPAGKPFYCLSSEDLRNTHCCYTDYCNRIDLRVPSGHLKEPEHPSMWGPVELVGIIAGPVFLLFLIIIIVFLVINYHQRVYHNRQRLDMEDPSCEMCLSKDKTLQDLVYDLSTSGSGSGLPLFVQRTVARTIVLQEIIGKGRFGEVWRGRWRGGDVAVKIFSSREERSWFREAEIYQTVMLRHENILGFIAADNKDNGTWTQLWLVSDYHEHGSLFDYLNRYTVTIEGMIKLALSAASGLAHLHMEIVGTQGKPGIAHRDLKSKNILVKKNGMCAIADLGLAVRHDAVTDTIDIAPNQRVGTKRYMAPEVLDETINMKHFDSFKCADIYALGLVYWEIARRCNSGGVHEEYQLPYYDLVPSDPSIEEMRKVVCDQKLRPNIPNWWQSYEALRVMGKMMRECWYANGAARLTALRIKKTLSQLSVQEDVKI

[12] = target: T3, TGFBR1 (ALK5) (Homo sapiens, UniProt P36897); test: ThermoFisher SelectScreen LanthaScreen assay; format: binding
T3 sequence (P36897 34-503): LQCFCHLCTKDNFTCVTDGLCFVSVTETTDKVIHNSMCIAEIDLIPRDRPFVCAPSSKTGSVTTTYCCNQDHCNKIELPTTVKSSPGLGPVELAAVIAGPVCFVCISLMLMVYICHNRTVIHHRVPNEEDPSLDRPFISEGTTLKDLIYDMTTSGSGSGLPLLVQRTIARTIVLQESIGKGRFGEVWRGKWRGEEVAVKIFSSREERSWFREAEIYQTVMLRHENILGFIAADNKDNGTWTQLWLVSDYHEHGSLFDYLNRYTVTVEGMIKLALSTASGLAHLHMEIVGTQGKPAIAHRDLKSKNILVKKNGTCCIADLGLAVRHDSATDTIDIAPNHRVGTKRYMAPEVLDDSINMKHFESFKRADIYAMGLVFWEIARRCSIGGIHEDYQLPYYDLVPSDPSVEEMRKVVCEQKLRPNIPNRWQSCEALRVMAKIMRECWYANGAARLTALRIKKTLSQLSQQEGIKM

[13] = target: T4, ACVR1 (ALK2) (Homo sapiens, UniProt Q04771); test: ThermoFisher SelectScreen LanthaScreen assay; format: binding; details: ALK2, text
T4 sequence (Q04771 21-509): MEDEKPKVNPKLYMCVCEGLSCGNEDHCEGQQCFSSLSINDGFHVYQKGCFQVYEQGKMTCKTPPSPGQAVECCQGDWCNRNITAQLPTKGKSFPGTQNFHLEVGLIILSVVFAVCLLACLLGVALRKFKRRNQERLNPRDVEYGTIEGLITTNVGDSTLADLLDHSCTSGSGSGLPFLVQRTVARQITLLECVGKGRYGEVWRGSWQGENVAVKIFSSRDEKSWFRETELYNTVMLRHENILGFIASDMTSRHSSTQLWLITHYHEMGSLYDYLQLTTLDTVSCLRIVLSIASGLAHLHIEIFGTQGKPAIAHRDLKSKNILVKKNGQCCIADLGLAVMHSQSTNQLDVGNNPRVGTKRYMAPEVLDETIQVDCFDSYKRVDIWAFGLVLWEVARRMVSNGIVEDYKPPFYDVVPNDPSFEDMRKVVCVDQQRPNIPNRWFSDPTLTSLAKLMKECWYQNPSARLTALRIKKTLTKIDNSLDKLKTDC

[14] = target: TGFBR2 (Homo sapiens, UniProt P37173); test: ThermoFisher SelectScreen LanthaScreen assay; format: binding
Chain of TGFBR2 (P37173 23-567): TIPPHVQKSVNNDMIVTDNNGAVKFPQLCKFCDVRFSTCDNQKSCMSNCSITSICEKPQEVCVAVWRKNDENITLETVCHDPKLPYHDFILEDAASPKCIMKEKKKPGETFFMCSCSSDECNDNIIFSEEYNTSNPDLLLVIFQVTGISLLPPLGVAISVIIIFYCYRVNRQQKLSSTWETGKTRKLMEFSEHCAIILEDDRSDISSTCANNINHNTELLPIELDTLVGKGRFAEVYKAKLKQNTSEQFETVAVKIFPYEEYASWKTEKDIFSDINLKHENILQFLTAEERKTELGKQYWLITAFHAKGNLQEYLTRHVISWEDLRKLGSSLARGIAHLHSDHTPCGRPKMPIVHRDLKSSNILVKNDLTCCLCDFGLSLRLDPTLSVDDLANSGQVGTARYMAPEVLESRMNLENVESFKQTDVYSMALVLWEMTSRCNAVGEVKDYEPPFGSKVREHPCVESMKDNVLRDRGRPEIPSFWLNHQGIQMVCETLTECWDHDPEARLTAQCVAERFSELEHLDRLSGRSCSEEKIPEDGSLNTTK

For `CNC(=O)[C@@H]1CC[C@@H](n2c(-c3cccc(Cl)c3)nc3ccc(C(=O)NCc4cccc(C(N)=O)c4)cc32)C1` [CDD-1284, N-(3-Carbamoylbenzyl)-2-(3-chlorophenyl)-1-((1R,3R)-3-(methylcarbamoyl)cyclopentyl)-1H-benzo[d]imidazole-6-carboxamide], the “fold loss of BMPR2 potency” value [1] was 160 fold.

In the case of `COc1cnc(Nc2cccc(S(N)(=O)=O)c2)nc1N1CCN(c2ccccc2)CC1` [CDD-1496, 3-((5-Methoxy-4-(4-phenylpiperazin-1-yl)pyrimidin-2-yl)amino)benzenesulfonamide], the “phosphorylation of SMAD1/5 (pSMAD1/5)” value [2] is reported as “significantly decreased” and the “fold drop in BMPR2 potency” value ([1]; compared to parent CDD-1431) is reported as 2 fold.

With `CNC(=O)c1ccc2nc(-c3ccc4cnccc4c3)n([C@@H]3CC[C@@H](C(=O)NC)C3)c2c1` [CDD-1282, 2-(Isoquinolin-6-yl)-N-methyl-1-((1R,3R)-3-(methylcarbamoyl)cyclopentyl)-1H-benzo[d]imidazole-6-carboxamide] the “fold loss of BMPR2 potency” value [1] was “complete loss of potency”.

In the case of `CNC(=O)[C@@H]1CC[C@@H](n2c(-c3cc(Cl)cc(Cl)c3)nc3ccc(C(=O)NCc4cccc(C(N)=O)c4)cc32)C1` [CDD-1285, N-(3-Carbamoylbenzyl)-2-(3,5-dichlorophenyl)-1-((1R,3R)-3-(methylcarba-moyl)cyclopentyl)-1H-benzo[d]imidazole-6-carboxamide], the “fold loss of BMPR2 potency” value [1] is reported as 160 fold.

In the case of `Cn1c(-c2ccc3cnccc3c2)nc2ccc(C(=O)NCc3cccc(C(N)=O)c3)cc21` [CDD-1280, N-(3-Carbamoylbenzyl)-2-(isoquinolin-6-yl)-1-methyl-1H-benzo[d]imidazole-6-carboxamide], the “fold loss of BMPR2 potency” value [1] is reported as 2.7 fold.

With `COc1cnc(Nc2cccc(S(N)(=O)=O)c2)nc1N1CCNCC1` [CDD-1497, 3-((5-Methoxy-4-(piperazin-1-yl)pyrimidin-2-yl)amino)benzenesulfonamide] the “fold drop in BMPR2 potency” value ([1]; compared to parent CDD-1431) was 12 fold.

With `COc1cnc(Nc2cccc(S(N)(=O)=O)c2)nc1N1CCN(c2ccccc2)C(=O)C1` [CDD-1653, 3-((5-Methoxy-4-(3-oxo-4-phenylpiperazin-1-yl)pyrimidin-2-yl)amino)benzenesulfonamide] the “phosphorylation of SMAD1/5 (pSMAD1/5)” value [2] was “significantly decreased”, the Kd [3] was greater than 3 µM and the Kd [4] was greater than 3 µM.

In the case of `CCOc1cnc(Nc2cccc(S(N)(=O)=O)c2)nc1N1CCN(c2ccccc2)C(=O)C1` [CDD-1703, 3-((5-Ethoxy-4-(3-oxo-4-phenylpiperazin-1-yl)pyrimidin-2-yl)amino)benzenesulfonamide], the “fold improved BMPR2 potency” value ([1]; compared to parent CDD-1431) is reported as 4 fold.

With `CNC(=O)[C@@H]1CC[C@@H](n2c(-c3ccc4cnccc4c3)nc3ccc(C(=O)NCc4ccccc4)cc32)C1` [CDD-1283, N-Benzyl-2-(isoquinolin-6-yl)-1-((1R,3R)-3-(methylcarbamoyl)cyclopentyl)-1H-benzo[d]imidazole-6-carboxamide] the “fold loss of BMPR2 potency” value [1] was 6.2 fold.

`CNC(=O)[C@@H]1CC[C@@H](n2c(-c3ccc4cnccc4c3)nc3ccc(C(=O)NCc4cccc(C(N)=O)c4)cc32)C1` [CDD-1115, N-(3-Carbamoylbenzyl)-2-(isoquinolin-6-yl)-1-((1R,3R)-3-(methylcarbamoyl)cyclopentyl)-1H-benzo[d]imidazole-6-carboxamide] was tested, and the IC50 [5] was “inactive”, the “melting temperature (Tm)” value [6] was 67.8 °C and the “selectivity over BMPR2” value [7] was greater than 100 fold. For the same molecule, the “selectivity over BMPR2” value ([8]; ALK6, text) was greater than 555 fold, the selectivity ([8]; ALK6 vs BMPR2) was greater than 555× and the “selectivity over BMPR2” value ([9]; ALK3, text) was greater than 555 fold. The selectivity ([9]; ALK3 vs BMPR2) was greater than 555×, the IC50 [10] was “inactive” and the IC50 [11] was “inactive”. For the same molecule, the “selectivity over BMPR2” value ([12]; ALK5, text) was greater than 555 fold, the selectivity ([12]; ALK5 vs BMPR2) was greater than 555× and the “selectivity over BMPR2” value [13] was greater than 100 fold. The IC50 [14] was greater than 1 µM, the “selectivity over BMPR2” value ([14]; TGFBR2, text) was greater than 555 fold and the selectivity ([14]; TGFBR2 vs BMPR2) was greater than 555×.

`CNC(=O)CCc1ccc(C(=O)NCc2cccc(N3CCN(c4nc(Nc5cccc(S(N)(=O)=O)c5)ncc4OC)CC3)c2)cc1` [CDD-1431, N-(3-(4-(5-Methoxy-2-((3-sulfamoylphenyl)amino)pyrimidin-4-yl)piperazin-1-yl)benzyl)-4-(3-(methylamino)-3-oxopropyl)benzamide] was tested, and the “melting temperature (Tm)” value [6] was 66.0 °C.
